Reference: ChEMBL document CHEMBL2057083, “Development of new carbon-11 labelled radiotracers for imaging GABAA- and GABAB-benzodiazepine receptors” (Bioorg Med Chem, 2012)
Each block holds one compound with its values, some of them ahead of it.

Assays:
[1] = Lipophilicity, log D in octanol/buffer at pH 7.4 by shake-flask method
[2] = test system: Rattus norvegicus; assay: Biodistribution in Sprague-Dawley rat cortex (front) at 37 MBq, iv measured 60 mins post injection; assay type: ADME, organism-based; conditions: in vivo, 1 h
[3] = test system: Rattus norvegicus; assay: Biodistribution in Sprague-Dawley rat cortex (rest) at 37 MBq, iv measured 60 mins post injection; assay type: ADME, organism-based; conditions: in vivo, 1 h
[4] = test system: Hippocampus; assay: Biodistribution in Sprague-Dawley rat hippocampus at 37 MBq, iv measured 60 mins post injection; assay type: ADME, organism-based; conditions: in vivo, 1 h
[5] = test system: Rattus norvegicus; assay: Biodistribution in Sprague-Dawley rat cortex (rest) at 37 MBq, iv measured 30 mins post injection; assay type: ADME, organism-based; conditions: in vivo, 0.5 h
[6] = test system: Striatum; assay: Biodistribution in Sprague-Dawley rat striatum at 37 MBq, iv measured 15 mins post injection; assay type: ADME, organism-based; conditions: in vivo, 0.25 h
[7] = test system: Thalamus; assay: Biodistribution in Sprague-Dawley rat thalamus at 37 MBq, iv measured 5 mins post injection; assay type: ADME, organism-based; conditions: in vivo
Summary of the method: (§1)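 Conscious rats received the radiotracer by tail-vein injection and were killed by decapitation at the stated time. Brains were removed, and regions were excised, blotted, weighed and counted for radioactivity. Uptake is given as decay-corrected %ID/g.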

[8] = test system: Rattus norvegicus; assay: Biodistribution in Sprague-Dawley rat cortex (front) at 37 MBq, iv measured 15 mins post injection; assay type: ADME, organism-based; conditions: in vivo, 0.25 h
[9] = test system: Hippocampus; assay: Biodistribution in Sprague-Dawley rat hippocampus at 37 MBq, iv measured 5 mins post injection; assay type: ADME, organism-based; conditions: in vivo
[10] = test system: Rattus norvegicus; assay: Biodistribution in Sprague-Dawley rat hipothalamus at 37 MBq, iv measured 30 mins post injection; assay type: ADME, organism-based, Hypothalamus; conditions: in vivo, 0.5 h; summary of the method: as §1
[11] = test system: Rattus norvegicus; assay: Biodistribution in Sprague-Dawley rat cortex (rest) at 37 MBq, iv measured 2 mins post injection; assay type: ADME, organism-based; conditions: in vivo
[12] = test system: Striatum; assay: Biodistribution in Sprague-Dawley rat striatum at 37 MBq, iv measured 30 mins post injection; assay type: ADME, organism-based; conditions: in vivo, 0.5 h
[13] = test system: Blood; assay: Biodistribution in Sprague-Dawley rat blood at 37 MBq, iv measured 2 mins post injection; assay type: ADME, organism-based; conditions: in vivo
[14] = test system: Brain; assay: Biodistribution in Sprague-Dawley rat rest of brain at 37 MBq, iv measured 5 mins post injection; assay type: ADME, organism-based; conditions: in vivo
[15] = test system: Hippocampus; assay: Biodistribution in Sprague-Dawley rat hippocampus at 37 MBq, iv measured 15 mins post injection; assay type: ADME, organism-based; conditions: in vivo, 0.25 h
[16] = test system: Rattus norvegicus; assay: Biodistribution in Sprague-Dawley rat cortex (front) at 37 MBq, iv measured 5 mins post injection; assay type: ADME, organism-based; conditions: in vivo
[17] = test system: Brain; assay: Biodistribution in Sprague-Dawley rat rest of brain at 37 MBq, iv measured 30 mins post injection; assay type: ADME, organism-based; conditions: in vivo, 0.5 h
[18] = test system: Rattus norvegicus; assay: Biodistribution in Sprague-Dawley rat hipothalamus at 37 MBq, iv measured 15 mins post injection; assay type: ADME, organism-based, Hypothalamus; conditions: in vivo, 0.25 h; summary of the method: as §1
[19] = test system: Rattus norvegicus; assay: Biodistribution in Sprague-Dawley rat hipothalamus at 37 MBq, iv measured 2 mins post injection; assay type: ADME, organism-based, Hypothalamus; conditions: in vivo
[20] = test system: Blood; assay: Biodistribution in Sprague-Dawley rat blood at 37 MBq, iv measured 15 mins post injection; assay type: ADME, organism-based; conditions: in vivo, 0.25 h
[21] = test system: Thalamus; assay: Biodistribution in Sprague-Dawley rat thalamus at 37 MBq, iv measured 2 mins post injection; assay type: ADME, organism-based; conditions: in vivo
[22] = test system: Cerebellum; assay: Biodistribution in Sprague-Dawley rat cerebellum at 37 MBq, iv measured 60 mins post injection; assay type: ADME, organism-based; conditions: in vivo, 1 h
[23] = test system: Cerebellum; assay: Biodistribution in Sprague-Dawley rat cerebellum at 37 MBq, iv measured 15 mins post injection; assay type: ADME, organism-based; conditions: in vivo, 0.25 h
[24] = test system: Striatum; assay: Biodistribution in Sprague-Dawley rat striatum at 37 MBq, iv measured 5 mins post injection; assay type: ADME, organism-based; conditions: in vivo
[25] = test system: Cerebellum; assay: Biodistribution in Sprague-Dawley rat cerebellum at 37 MBq, iv measured 5 mins post injection; assay type: ADME, organism-based; conditions: in vivo
[26] = test system: Thalamus; assay: Biodistribution in Sprague-Dawley rat thalamus at 37 MBq, iv measured 60 mins post injection; assay type: ADME, organism-based; conditions: in vivo, 1 h; summary of the method: as §1
[27] = test system: Rattus norvegicus; assay: Biodistribution in Sprague-Dawley rat cortex (front) at 37 MBq, iv measured 30 mins post injection; assay type: ADME, organism-based; conditions: in vivo, 0.5 h
[28] = test system: Hippocampus; assay: Biodistribution in Sprague-Dawley rat hippocampus at 37 MBq, iv measured 2 mins post injection; assay type: ADME, organism-based; conditions: in vivo
[29] = test system: Thalamus; assay: Biodistribution in Sprague-Dawley rat thalamus at 37 MBq, iv measured 30 mins post injection; assay type: ADME, organism-based; conditions: in vivo, 0.5 h; summary of the method: as §1
[30] = test system: Striatum; assay: Biodistribution in Sprague-Dawley rat striatum at 37 MBq, iv measured 2 mins post injection; assay type: ADME, organism-based; conditions: in vivo
[31] = test system: Rattus norvegicus; assay: Biodistribution in Sprague-Dawley rat cortex (front) at 37 MBq, iv measured 2 mins post injection; assay type: ADME, organism-based; conditions: in vivo
[32] = test system: Brain; assay: Biodistribution in Sprague-Dawley rat rest of brain at 37 MBq, iv measured 2 mins post injection; assay type: ADME, organism-based; conditions: in vivo
[33] = test system: Blood; assay: Biodistribution in Sprague-Dawley rat blood at 37 MBq, iv measured 30 mins post injection; assay type: ADME, organism-based; conditions: in vivo, 0.5 h
[34] = test system: Blood; assay: Biodistribution in Sprague-Dawley rat blood at 37 MBq, iv measured 5 mins post injection; assay type: ADME, organism-based; conditions: in vivo
[35] = test system: Rattus norvegicus; assay: Biodistribution in Sprague-Dawley rat hipothalamus at 37 MBq, iv measured 60 mins post injection; assay type: ADME, organism-based, Hypothalamus; conditions: in vivo, 1 h; summary of the method: as §1
[36] = test system: Rattus norvegicus; assay: Biodistribution in Sprague-Dawley rat hipothalamus at 37 MBq, iv measured 5 mins post injection; assay type: ADME, organism-based, Hypothalamus; conditions: in vivo; summary of the method: as §1
[37] = test system: Brain; assay: Biodistribution in Sprague-Dawley rat rest of brain at 37 MBq, iv measured 60 mins post injection; assay type: ADME, organism-based; conditions: in vivo, 1 h
[38] = test system: Cerebellum; assay: Biodistribution in Sprague-Dawley rat cerebellum at 37 MBq, iv measured 30 mins post injection; assay type: ADME, organism-based; conditions: in vivo, 0.5 h
[39] = test system: Thalamus; assay: Biodistribution in Sprague-Dawley rat thalamus at 37 MBq, iv measured 15 mins post injection; assay type: ADME, organism-based; conditions: in vivo, 0.25 h; summary of the method: as §1
[40] = test system: Hippocampus; assay: Biodistribution in Sprague-Dawley rat hippocampus at 37 MBq, iv measured 30 mins post injection; assay type: ADME, organism-based; conditions: in vivo, 0.5 h
[41] = test system: Brain; assay: Biodistribution in Sprague-Dawley rat rest of brain at 37 MBq, iv measured 15 mins post injection; assay type: ADME, organism-based; conditions: in vivo, 0.25 h
[42] = test system: Rattus norvegicus; assay: Biodistribution in Sprague-Dawley rat cortex (rest) at 37 MBq, iv measured 15 mins post injection; assay type: ADME, organism-based; conditions: in vivo, 0.25 h
[43] = test system: Cerebellum; assay: Biodistribution in Sprague-Dawley rat cerebellum at 37 MBq, iv measured 2 mins post injection; assay type: ADME, organism-based; conditions: in vivo
[44] = test system: Striatum; assay: Biodistribution in Sprague-Dawley rat striatum at 37 MBq, iv measured 60 mins post injection; assay type: ADME, organism-based; conditions: in vivo, 1 h
[45] = test system: Rattus norvegicus; assay: Biodistribution in Sprague-Dawley rat cortex (rest) at 37 MBq, iv measured 5 mins post injection; assay type: ADME, organism-based; conditions: in vivo
[46] = test system: Blood; assay: Biodistribution in Sprague-Dawley rat blood at 37 MBq, iv measured 60 mins post injection; assay type: ADME, organism-based; conditions: in vivo, 1 h

- logD [1]: 4.12
Structure (SMILES): Cc1nc(O[11CH3])ccc1-c1cccc2c(N)c3c(nc12)CN(C1CCC1)C3=O

- Drug uptake [2]: 0.13 % ID/g
- Drug uptake [3]: 0.13 % ID/g
- Drug uptake [4]: 0.11 % ID/g
- Drug uptake [5]: 0.13 % ID/g
- Drug uptake [6]: 0.12 % ID/g
- Drug uptake [7]: 0.12 % ID/g
- Drug uptake [8]: 0.14 % ID/g
- Drug uptake [9]: 0.1 % ID/g
- Drug uptake [10]: 0.1 % ID/g
- logD [1]: 3.2
- Drug uptake [11]: 0.13 % ID/g
- Drug uptake [12]: 0.12 % ID/g
- Drug uptake [13]: 0.18 % ID/g
- Drug uptake [14]: 0.11 % ID/g
- Drug uptake [15]: 0.1 % ID/g
- Drug uptake [16]: 0.13 % ID/g
- Drug uptake [17]: 0.12 % ID/g
- Drug uptake [18]: 0.1 % ID/g
- Drug uptake [19]: 0.11 % ID/g
- Drug uptake [20]: 0.87 % ID/g
- Drug uptake [21]: 0.1 % ID/g
- Drug uptake [22]: 0.11 % ID/g
- Drug uptake [23]: 0.12 % ID/g
- Drug uptake [24]: 0.11 % ID/g
- Drug uptake [25]: 0.14 % ID/g
- Drug uptake [26]: 0.14 % ID/g
- Drug uptake [27]: 0.14 % ID/g
- Drug uptake [28]: 0.08 % ID/g
- Drug uptake [29]: 0.12 % ID/g
- Drug uptake [30]: 0.1 % ID/g
- Drug uptake [31]: 0.12 % ID/g
- Drug uptake [32]: 0.1 % ID/g
- Drug uptake [33]: 0.09 % ID/g
- Drug uptake [34]: 0.12 % ID/g
- Drug uptake [35]: 0.11 % ID/g
- Drug uptake [36]: 0.11 % ID/g
- Drug uptake [37]: 0.11 % ID/g
- Drug uptake [38]: 0.13 % ID/g
- Drug uptake [39]: 0.13 % ID/g
- Drug uptake [40]: 0.11 % ID/g
- Drug uptake [41]: 0.11 % ID/g
- Drug uptake [42]: 0.13 % ID/g
- Drug uptake [43]: 0.13 % ID/g
- Drug uptake [44]: 0.11 % ID/g
- Drug uptake [45]: 0.13 % ID/g
- Drug uptake [46]: 0.13 % ID/g
Structure (SMILES): CC(NCCC(c1ccccc1)c1ccccc1)c1ccc(O[11CH3])c(Cl)c1 (racemic)
